Assay outcomes (PubChem)
Rin1-Abl PPI inh – human Rin1-Abl interaction inhibition | P00519+Q13671 | TR-FRET Rin1/Abl binding, biochemical | inhibition, % at 7.35 µM | 360,000 compounds, 0.4% hits | AID 588664; in the data active = inhibition above about 5%, passing the limit was not always enough
Tb MetRS inh – Trypanosoma brucei MetRS inhibition; inhibition, % at 11.9 µM; 360,000 compounds, 0.4% hits; purified T. brucei MetRS, ATP depletion, Kinase-Glo luminescence;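 active = inhibition above a per-plate cutoff of the control wells' mean inhibition plus 3 SD, cut at about 5.5% in these data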
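assay system = parasite MetRS enzyme | timing = 15 min preincubation, 2 h reaction, all 25 °C | evaluation = percent inhibition relative to median high and low control wells | medium = HEPES buffer containing pyrophosphatase, BSA, spermine, DTT | compound = single dose, 11.9 µM final nominal, 0.9% final DMSO | detection = Kinase-Glo luminescence, ATP depletion format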
Rev-erbA mod – modulates human Rev-erb alpha binding to DNA. P20393. Rev-erbα–FITC-DNA binding, fluorescence polarization, 90 min. activity, % at 10 µM. 370,000 compounds, 0.79% hits. AID 1259318;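 active = activity above about 14%, limit read from the data; passing the limit was not always enough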
Target sequence (P20393 whole entry, looked up): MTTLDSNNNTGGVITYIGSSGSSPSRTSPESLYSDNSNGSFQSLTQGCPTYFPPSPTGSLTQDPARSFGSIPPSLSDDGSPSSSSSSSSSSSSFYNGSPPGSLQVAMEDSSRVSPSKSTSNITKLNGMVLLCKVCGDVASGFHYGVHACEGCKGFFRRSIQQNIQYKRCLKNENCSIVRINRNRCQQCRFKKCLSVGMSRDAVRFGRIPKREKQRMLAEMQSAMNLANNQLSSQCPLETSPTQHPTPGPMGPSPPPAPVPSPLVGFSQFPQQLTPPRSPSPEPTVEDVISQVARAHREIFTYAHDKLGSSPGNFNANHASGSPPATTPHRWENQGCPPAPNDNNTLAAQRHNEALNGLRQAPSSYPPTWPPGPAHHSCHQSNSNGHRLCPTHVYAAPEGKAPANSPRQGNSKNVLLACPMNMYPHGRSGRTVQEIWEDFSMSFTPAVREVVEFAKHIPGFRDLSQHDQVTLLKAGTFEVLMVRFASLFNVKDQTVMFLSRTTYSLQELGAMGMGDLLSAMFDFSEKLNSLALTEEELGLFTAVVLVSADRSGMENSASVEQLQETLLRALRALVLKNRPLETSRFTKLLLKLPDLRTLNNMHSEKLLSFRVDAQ
PG9 Ab binder – PG9 antibody binding by small molecule; AID 624416; TR-FRET gp120-PG9 antibody binding; 360,000 compounds, 0.43% hits; inhibition, % at 6.7 µM; in the data active = inhibition above about 8.5%
NR1D1 mod conf – Rev-erb alpha (human) modulation, hit confirmation | shares compounds with Rev-erbA mod | Rev-erb alpha FITC-DNA binding, fluorescence polarization, 90 min | activation, % at 25 µM | 3,000 compounds, 61% hits;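 active = activation at or above a set limit, or at least 3 SD above the negative control mean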
RORg DNA counter – RORgamma DNA-binding activity, dose-response counter-screen; purified RORgamma protein-FITC-DNA binding, fluorescence polarization; AID 1259320; shares compounds with Rev-erbA mod; IC50, µM; 910 compounds, 8% hits;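 active = Compounds whose fitted half-maximal concentration for disrupting protein-DNA binding is below 10 micromolar; the record names Rev-erb in its text, so the target is in doubt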
Hits are given with their value; – = inactive; · = no result shown. Compounds with a hit are over-represented: about 1.8% of the library has one in this group of screens.

SMILES	Rin1-Abl PPI inh	Tb MetRS inh	Rev-erbA mod	PG9 Ab binder	NR1D1 mod conf	others
COc1ccc2c(c1)CCCC21NC(=O)N(CC(=O)N2CC(C)OC(C)C2)C1=O (configuration not stated)	–	–	–	–	·
Cc1[nH]c2ccccc2c1/C=C/c1cc[n+](C)cc1	–	–	250.8	–	172.3	RORg DNA counter=–
COCCNC(=S)N(C)[C@H]1C[C@H]2c3[nH]c4c(-c5ccc6c(c5)OCO6)cccc4c3CCN2C(=O)[C@H]1[C@H](C)O	·	·	–	–	·
CC(C)(C)OC(=O)N1CCC2CCN(S(=O)(=O)c3ccccc3)CC21 (configuration not stated)	·	·	–	–	·
COc1cc(C(=O)N(Cc2ccco2)Cc2cc3ccccc3[nH]c2=O)cc(OC)c1OC	–	–	–	–	·
Cn1c2ccccc2n2c(=O)c(Cl)c(-c3ccccc3)c(C#N)c12	–	–	41.1	–	33.2	RORg DNA counter=–
Cc1oc2c(C)c(O)ccc2c(=O)c1-c1ccc2ccccc2n1	–	–	23	–	20
COc1ccc(-c2nn(-c3ccccc3)cc2CNC[C@H]2O[C@@H](n3ccc(=O)[nH]c3=O)[C@H](O)[C@@H]2O)cc1	–	–	–	–	·
CN(C(=O)c1ccc(NC(=O)Cc2ccc(NC(=O)C3CCCN(C(=O)C4CCCCC4)C3)cc2)cc1)C1CC1 (configuration not stated)	–	–	–	–	·
Cc1ccc(F)c(S(=O)(=O)NC(=O)C2(C)CCN2C(=O)COc2ccc(Cl)cc2)c1 (configuration not stated)	–	–	–	–	·
CC1=NCCN1S(=O)(=O)c1c(C(C)C)cc(C(C)C)cc1C(C)C	–	–	45	–	44	RORg DNA counter=–
CCC[C@H]1[C@@H](OC(=O)NCc2cccnc2)CC[C@@]23CCCN2C(=O)CCC[C@@H]13	·	·	–	·	·
N#C/C(=C\c1ccc(O)cc1)C(=O)NCc1ccccc1	–	–	–	–	·
CNC(=O)COC(=O)c1cc2c(C)nn(-c3ccc(F)cc3)c2s1	–	–	17.4	–	–
Cc1cc(C)c2cc(C#N)c(SCC(=O)Nc3ccc4c(c3)OCO4)nc2c1	–	–	62.4	–	196.3	RORg DNA counter=–
O=[N+]([O-])c1c(O)c(Cl)cc(Cl)c1Cl (tested in a mixture with another compound)	–	–	–	–	·
Cc1ccc(C)c(NC(=O)CSc2nc(C)cc(C)c2C#N)c1	–	–	38.0	–	25.2
CC1OC(CCc2cccc(Cl)c2)Cc2[nH]c(=S)[nH]c(=O)c21 (configuration not stated)	·	–	–	–	·
CCNC(=O)C[C@H]1CC[C@H]2[C@@H](COc3ccc(NC(=O)Nc4ccccc4)cc3C(=O)N2C)O1	·	·	33.9	·	13.1
O=C(CCCn1c(=S)[nH]c2cc3c(cc2c1=O)OCO3)NCCc1ccccc1Cl	–	–	27.5	–	22.1
COc1ccc2nc(NC(=O)C(NS(=O)(=O)c3cccc4nsnc34)C(C)C)sc2c1 (configuration not stated)	–	–	31	–	18
Cc1ccc2c(C(=O)CSc3ccccc3)c(C)[nH]c2c1	–	–	30.3	–	28.2
O=C1CN(c2nc(-c3ccccc3)c3cc(Cl)ccc3n2)c2ccccc2N1	–	–	31.9	–	–
CC(C)c1ccc2[nH]c3nc(SCC(=O)NC4CC4)nnc3c2c1	–	–	–	–	·
N#CCC[C@@H]1CC[C@]2(CCCN(Cc3ccc(Cl)cc3)C2)O1	·	·	–	·	·
SMILES	Rin1-Abl PPI inh	Tb MetRS inh	Rev-erbA mod	PG9 Ab binder	NR1D1 mod conf	others
O=C(N/N=C\c1c(O)ccc2ccccc12)c1ccc(O)cc1	–	–	–	–	·
CC(C)[C@H]1/C(=C/C2CC2)N2C(=O)C[C@H](c3cccc(C(F)(F)F)c3)N=C2N1Cc1ccc2c(c1)OCO2	·	·	–	·	·
COc1ccc(-n2c(SCC(=O)Nc3ccc(S(=O)(=O)Nc4nccs4)cc3)nnc2-c2cccs2)cc1	·	·	–	·	·
COc1ccc(C(=O)NC(=S)Nc2ccc3c(c2)Cc2ccccc2-3)cc1	–	–	24	–	–
O=C(CSc1nc(Cc2ccccc2)nc2ccccc12)Nc1ccc2c(c1)OCCO2	–	–	33.5	–	27.0
COC(CN(C)C(=O)c1ccc2c(c1)NC(=O)c1ccccc1S2)OC	–	–	–	–	·
CCCCCN1CCCCC(NC(=O)c2cccc(F)c2)C1=O (configuration not stated)	·	·	–	·	·
COc1ccccc1N(C(=O)c1snc(C(N)=O)c1N)C(C(=O)NC1CCCC1)c1ccc(N(C)C)cc1 (configuration not stated)	–	–	36	–	–
O=C(NCC1CCCO1)c1nn2c(C(F)(F)F)cc(-c3cc(Br)cs3)nc2c1Br (configuration not stated)	–	–	22.9	–	–
CCC[C@H]1[C@@H](NC(=O)c2ccc(C)cc2)CC[C@@]23CCCN2C(=O)CCC[C@@H]13	·	·	–	·	·
